For 5 molecules, MIC, selectivity ratio and viability results are on record in ChEMBL document CHEMBL2429794, “Tuning the antibacterial activity of amphiphilic neamine derivatives and comparison to paromamine homologues” (J Med Chem, 2013).

≈ marks a conversion by molar mass, not a printed value.

Series [1] concerns Pseudomonas aeruginosa. Briefly: Antibacterial activity against Pseudomonas aeruginosa F03 expressing AAC6'-2A after 24 hrs by geometric microdilution method. In kind it is functional. The note with it: F03, 24 h. (In general: Dilution methods test growth across graded concentrations, often in twofold steps.)
Series [2] is described as follows: Ratio of cytotoxicity against murine J774 cells to antibacterial activity against Pseudomonas aeruginosa F03 expressing AAC6'-2A. In kind it is toxicity, cell-based. Conditions: mouse.
For series [3], the system named is Staphylococcus aureus. Briefly: microbe, parasite or virus in culture. Conditions: ATCC 25923, 24 h.
Series [4] deals with Staphylococcus aureus. In words: Antibacterial activity against Staphylococcus aureus expressing aminoglycoside-[…] after 24 hrs by geometric microdilution method. In kind it is functional. A digest of the protocol:
(§1)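 Broth cultures were incubated in plates at 37 °C, and growth was read as absorbance at 650 nm after 1, 4, 7 and 24 h. Ampicillin (16 mg/L) was the positive control and DMSO the negative control. Each MIC (μg/mL) is the average of at least three determinations.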

For series [5], the system named is Staphylococcus aureus. In words: Antibacterial activity against healthcare-acquired methicillin-resistant Staphylococcus aureus ATCC 33592 after 24 hrs by geometric microdilution method. In kind it is functional. The note with it: ATCC 33592, 24 h. A digest of the protocol: as §1
The test system of series [6] is Pseudomonas aeruginosa. In words: Antibacterial activity against Pseudomonas aeruginosa ATCC 27853 after 24 hrs by geometric microdilution method. In kind it is functional. The note with it: ATCC 27853, 24 h.
Series [7] has as its system Escherichia coli. In words: Antibacterial activity against Escherichia coli PAZ505H8101 expressing AAC6'-1B after 24 hrs by geometric microdilution method. Conditions: PAZ505H8101, 24 h. In kind it is functional.
Series [8] can be described thus: Ratio of cytotoxicity against murine J774 cells to antibacterial activity against vancomycin-resistant Staphylococcus aureus VRS2. In kind it is toxicity, cell-based. The note with it: mouse.
The test system of series [9] is Staphylococcus aureus. In words: Antibacterial activity against Staphylococcus aureus expressing aminoglycoside-3'-O-phosphoryltransferase after 24 hrs by geometric microdilution method. In kind it is functional. A digest of the protocol: as §1
For series [10], the system named is Staphylococcus aureus. In words: Antibacterial activity against fluoroquinolone-resistant Staphylococcus aureus 1199B expressing NorA efflux pump after 24 hrs by geometric microdilution method. In kind it is functional. A digest of the protocol:
as §1

Series [11] deals with Pseudomonas aeruginosa. In words: Antibacterial activity against Pseudomonas aeruginosa PA22 (PT629) expressing MexXY after 24 hrs by geometric microdilution method. In kind it is functional.
A short description of series [12]: Cytotoxicity against murine J774 cells assessed as cell viability at 10 uM after 24 hrs by MTT assay relative to control. In kind it is cell-based. The note with it: mouse, read-out: Activity. A digest of the protocol:
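Murine J774 macrophages were exposed for 24 h to compounds at 10 μM, then incubated 1 h with 0.2 mg/mL MTT. Viability was read from mitochondrial reduction of MTT to purple formazan, expressed as percent viability, and averaged over three experiments.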

Series [13] deals with Staphylococcus aureus. In words: Antibacterial activity against 14- and 15-membered macrolide-resistant Staphylococcus aureus expressing MsrA efflux pump after 24 hrs by geometric microdilution method. In kind it is functional. A digest of the protocol: as §1
Series [14] can be described thus: Ratio of cytotoxicity against murine J774 cells to antibacterial activity against Pseudomonas aeruginosa ATCC 27853. In kind it is toxicity, cell-based. Conditions: mouse.
Series [15] in a line: Ratio of cytotoxicity against murine J774 cells to antibacterial activity against Pseudomonas aeruginosa PA22 (PT629) expressing MexXY. The note with it: mouse. In kind it is toxicity, cell-based.
For series [16], the system named is Staphylococcus aureus. In words: Antibacterial activity against vancomycin-resistant Staphylococcus aureus VRS2 after 24 hrs by geometric microdilution method. In kind it is functional. Conditions: VRS2, 24 h. A digest of the protocol: as §1
Series [17] concerns Escherichia coli. In words: Antibacterial activity against Escherichia coli L58058.1 expressing ANT2''-1A after 24 hrs by geometric microdilution method. In kind it is functional. The note with it: L58058.1, 24 h.
Series [18] relates to Staphylococcus aureus. Briefly: Antibacterial activity against Staphylococcus aureus expressing aminoglycoside-6'-N-acetyltransferase/2''-O-phosphoryltransferase after 24 hrs by geometric microdilution method. In kind it is functional. A digest of the protocol:
as §1

Series [19] relates to Escherichia coli. In words: microbe, parasite or virus in culture. Conditions: ATCC 25922, 24 h.
Series [20] is described as follows: Ratio of cytotoxicity against murine J774 cells to antibacterial activity against healthcare-acquired methicillin-resistant Staphylococcus aureus ATCC 33592. The note with it: mouse. In kind it is toxicity, cell-based.
Series [21] has as its system Acinetobacter lwoffii. Briefly: Antibacterial activity against Acinetobacter lwoffii ATCC 17925 after 24 hrs by geometric microdilution method. Conditions: ATCC 17925, 24 h. In kind it is functional.
In a further series the test system is Klebsiella pneumoniae. Briefly: Antibacterial activity against Klebsiella pneumoniae ATCC 700603 after 24 hrs by geometric microdilution method. In kind it is functional. The note with it: ATCC 700603, 24 h.
In series [22] the test system is Acinetobacter lwoffii. In words: Antibacterial activity against Acinetobacter lwoffii AI.88-483 expressing APH3'-6A after 24 hrs by geometric microdilution method. In kind it is functional. The note with it: AI.88-483, 24 h.

In the case of `CCCCCCCCCO[C@@H]1[C@@H](N)[C@@H](O[C@H]2[C@H](O)[C@@H](OCCCCCCCCC)[C@H](N)C[C@@H]2N)O[C@H](CN)[C@H]1O`, the MIC was found to be 4 µg/mL (≈ 6.96 µM) in the series with Pseudomonas aeruginosa [1]; 2 µg/mL (≈ 3.48 µM) against Staphylococcus aureus [3]; 4 µg/mL (≈ 6.96 µM) with Staphylococcus aureus [4]; 4 µg/mL (≈ 6.96 µM) with Staphylococcus aureus [5]; 4 µg/mL (≈ 6.96 µM) with Pseudomonas aeruginosa [6]; 2 µg/mL (≈ 3.48 µM) against Escherichia coli [7]. Moreover, the MIC in the series on Staphylococcus aureus [9] turned out to be 2 µg/mL (≈ 3.48 µM); against Staphylococcus aureus [10] it was 8 µg/mL (≈ 13.9 µM); in the series on Pseudomonas aeruginosa [11], 4 µg/mL (≈ 6.96 µM); against Staphylococcus aureus [13], 4 µg/mL (≈ 6.96 µM); against Staphylococcus aureus [16], 2 µg/mL (≈ 3.48 µM); against Escherichia coli [17] it was 4 µg/mL (≈ 6.96 µM). For the same molecule, the MIC against Staphylococcus aureus [18] and against Escherichia coli [19] was 4 µg/mL (≈ 6.96 µM) each time. Besides, the selectivity ratio is 2.5 in series [2], greater than 5 in [8], 2.5 in [14] and 2.5 in series [15]. The viability at 24 h, 10 µM in series [12] was determined as 75%.

In the case of `NC[C@H]1O[C@H](O[C@H]2[C@H](O)[C@@H](OCCCc3ccc4ccccc4c3)[C@H](N)C[C@@H]2N)[C@H](N)[C@@H](OCCCc2ccc3ccccc3c2)[C@@H]1O`, the MIC against Pseudomonas aeruginosa [1] came out at 16 µg/mL (≈ 24.3 µM); against Staphylococcus aureus [3] it was 2 µg/mL (≈ 3.04 µM); with Staphylococcus aureus [4], 1 µg/mL (≈ 1.52 µM); in the series with Staphylococcus aureus [5] it was 2 µg/mL (≈ 3.04 µM); with Pseudomonas aeruginosa [6], 4 µg/mL (≈ 6.07 µM); in the series with Escherichia coli [7] it was 8 µg/mL (≈ 12.1 µM). Further, the MIC was 1 µg/mL (≈ 1.52 µM) in the series with Staphylococcus aureus [9]; 2 µg/mL (≈ 3.04 µM) against Staphylococcus aureus [10]; 16 µg/mL (≈ 24.3 µM) against Pseudomonas aeruginosa [11]; 0.5 µg/mL (≈ 0.759 µM) in the series with Staphylococcus aureus [13]; 1 µg/mL (≈ 1.52 µM) in the series on Staphylococcus aureus [16]; 16 µg/mL (≈ 24.3 µM) against Escherichia coli [17]. Also, the MIC against Staphylococcus aureus [18] stood at 2 µg/mL (≈ 3.04 µM); against Escherichia coli [19], 16 µg/mL (≈ 24.3 µM). The selectivity ratio in series [20] stood at 5.5; in series [8], 11. In addition, in [12], the viability at 24 h, 10 µM was 90%.

Consider `NC[C@H]1O[C@H](O[C@H]2[C@H](O)[C@@H](OCCCCc3ccc4ccccc4c3)[C@H](N)C[C@@H]2N)[C@H](N)[C@@H](OCCCCc2ccc3ccccc3c2)[C@@H]1O`, for which the MIC came to 8 µg/mL (≈ 11.6 µM) against Pseudomonas aeruginosa [1]; 2 µg/mL (≈ 2.91 µM) against Staphylococcus aureus [3]; 1 µg/mL (≈ 1.46 µM) against Staphylococcus aureus [4]; 4 µg/mL (≈ 5.82 µM) against Acinetobacter lwoffii [21]; 32 µg/mL (≈ 46.6 µM) with Klebsiella pneumoniae; 2 µg/mL (≈ 2.91 µM) in the series with Staphylococcus aureus [5]. Moreover, the MIC with Pseudomonas aeruginosa [6] was determined as 4 µg/mL (≈ 5.82 µM); against Escherichia coli [7], 4 µg/mL (≈ 5.82 µM); in the series with Staphylococcus aureus [9], 1 µg/mL (≈ 1.46 µM); with Staphylococcus aureus [10] it was 2 µg/mL (≈ 2.91 µM); in the series with Pseudomonas aeruginosa [11], 8 µg/mL (≈ 11.6 µM); in the series with Staphylococcus aureus [13] it was 0.25 µg/mL (≈ 0.364 µM). Moreover, the MIC in the series on Acinetobacter lwoffii [22] was determined as 64 µg/mL (≈ 93.2 µM); against Staphylococcus aureus [16] it was 2 µg/mL (≈ 2.91 µM); with Escherichia coli [17] it was 8 µg/mL (≈ 11.6 µM); against Staphylococcus aureus [18], 2 µg/mL (≈ 2.91 µM); against Escherichia coli [19], 8 µg/mL (≈ 11.6 µM). Moreover, the selectivity ratio in series [8] was greater than 5. Besides, in series [12], the viability at 24 h, 10 µM is 80%.

Take `NC[C@H]1O[C@H](O[C@H]2[C@H](O)[C@@H](OCCCCCCc3ccc4ccccc4c3)[C@H](N)C[C@@H]2N)[C@H](N)[C@@H](OCCCCCCc2ccc3ccccc3c2)[C@@H]1O`: the MIC against Pseudomonas aeruginosa [1] was 64 µg/mL (≈ 86.1 µM); against Staphylococcus aureus [3], 64 µg/mL (≈ 86.1 µM); with Staphylococcus aureus [4] it was greater than 128 µg/mL; in the series on Staphylococcus aureus [5] it was greater than 128 µg/mL; against Pseudomonas aeruginosa [6] it was 32 µg/mL (≈ 43.1 µM); against Escherichia coli [7], 64 µg/mL (≈ 86.1 µM). Besides, the MIC against Staphylococcus aureus [9] was 64 µg/mL (≈ 86.1 µM); with Staphylococcus aureus [10], greater than 128 µg/mL; against Pseudomonas aeruginosa [11], 64 µg/mL (≈ 86.1 µM); in the series with Staphylococcus aureus [16], greater than 128 µg/mL; with Escherichia coli [17], 128 µg/mL (≈ 172 µM); in the series on Staphylococcus aureus [18], 128 µg/mL (≈ 172 µM). The same molecule displayed an MIC with Escherichia coli [19] of 128 µg/mL (≈ 172 µM). Further, the viability at 24 h, 10 µM in series [12] was less than 50%.

Regarding `CCCCCCO[C@@H]1[C@@H](N)[C@@H](O[C@H]2[C@H](O)[C@@H](OCCCCCC)[C@H](N)C[C@@H]2N)O[C@H](CN)[C@H]1OCCCCCC`, the MIC against Pseudomonas aeruginosa [1] is 8 µg/mL (≈ 13.9 µM); in the series with Staphylococcus aureus [3], 4 µg/mL (≈ 6.96 µM); with Staphylococcus aureus [4], 8 µg/mL (≈ 13.9 µM); against Acinetobacter lwoffii [21], 4 µg/mL (≈ 6.96 µM); in the series with Klebsiella pneumoniae, 8 µg/mL (≈ 13.9 µM); in the series with Staphylococcus aureus [5], 4 µg/mL (≈ 6.96 µM). The MIC was 8 µg/mL (≈ 13.9 µM) with Pseudomonas aeruginosa [6]; 4 µg/mL (≈ 6.96 µM) against Escherichia coli [7]; 4 µg/mL (≈ 6.96 µM) in the series on Staphylococcus aureus [9]; 4 µg/mL (≈ 6.96 µM) against Staphylococcus aureus [10]; 8 µg/mL (≈ 13.9 µM) against Pseudomonas aeruginosa [11]; 8 µg/mL (≈ 13.9 µM) against Staphylococcus aureus [13]. Also, the MIC against Acinetobacter lwoffii [22] is 64 µg/mL (≈ 111 µM); in the series on Staphylococcus aureus [16] it was 4 µg/mL (≈ 6.96 µM); in the series on Escherichia coli [17] it was 4 µg/mL (≈ 6.96 µM); with Staphylococcus aureus [18] it was 8 µg/mL (≈ 13.9 µM); against Escherichia coli [19], 4 µg/mL (≈ 6.96 µM). Further, in series [12], the viability at 24 h, 10 µM came to 40%.
